Active and inactive are the calls of the source. The rule behind the calls is not given here.
Key:
HL-60 [1] = experiment: Cytotoxicity against human HL60 cells assessed as reduction in cell viability up to 200 uM after 48 hrs by MTT assay; assay type: functional, cell-based
Summary of the method: (§1)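 Cells (7x10^4/well) in RPMI-1640 with 10% FBS, 37 °C, 5% CO2; exposed to compound dilutions 0–200 µM (medium with 10% FBS, 0.4% DMSO) for 48 h. MTT added, 3 h at 37 °C, formazan dissolved in DMSO, absorbance 540 nm. IC50 from concentration–response; means ± standard deviation of three independent experiments.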

Jurkat = experiment: Cytotoxicity against human Jurkat cells assessed as reduction in cell viability up to 200 uM after 48 hrs by MTT assay; assay type: functional, cell-based; summary of the method: as §1
NALM-6 [2] = experiment: Cytotoxicity against human NALM6 cells assessed as reduction in cell viability up to 200 uM after 48 hrs by MTT assay; assay type: functional, cell-based; summary of the method: as §1
NALM-6 [3] = experiment: Synergistic cytotoxicity against human NALM6 cells assessed as reduction in cell viability by measuring combination index at 8.9 uM after 48 hrs in presence of 0.5 nM vincristine by MTT assay; assay type: functional
NALM-6 [4] = experiment: Synergistic cytotoxicity against human NALM6 cells assessed as reduction in cell viability by measuring combination index at 17.9 uM after 48 hrs in presence of 1 nM vincristine by MTT assay; assay type: functional
NALM-6 [5] = experiment: Induction of autophagy in human NALM6 cells at 20 uM after 24 hrs by acridin orange staining based fluorescence microscopy; assay type: functional, cell-based
Summary of the method: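 Nalm6 (7x10^4/well) exposed 24 h to 20 µM or 0.4% DMSO, washed in PBS, stained with 1 µM acridine orange at 37 °C for 15 min, washed, resuspended in PBS; autophagosomes (red fluorescence) viewed by fluorescence microscopy; three experiments.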

PBMC = experiment: Cytotoxicity against PHA-stimulated human PBMC assessed as reduction in cell viability at 25 uM after 48 hrs by MTT assay; assay type: cell-based
Summary of the method: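 Primary peripheral blood mononuclear cells seeded 1x10^5/well in complete RPMI; treated with 25 µM for 48 h. Viability by MTT (3 h, 37 °C, DMSO solubilization, 540 nm), vehicle taken as 100% viability; triplicate experiments, means ± standard deviation.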

NALM-6 [6] = experiment: Induction of apoptosis in human NALM6 cells assessed as viable cells at 20 uM after 12 hrs by Annexin-V/FITC propidium iodide staining based flow cytometric analysis (reference value: 92.11%); assay type: functional; conditions: NALM-6, 12 h, read-out: Activity
NALM-6 [7] = experiment: Induction of apoptosis in human NALM6 cells assessed as early apoptotic cells at 20 uM after 12 hrs by Annexin-V/FITC propidium iodide staining based flow cytometric analysis (reference value: 7.40%); assay type: functional
NALM-6 [8] = experiment: Induction of apoptosis in human NALM6 cells assessed as late apoptotic cells at 20 uM after 12 hrs by Annexin-V/FITC propidium iodide staining based flow cytometric analysis (reference value: 0.45%); assay type: functional
NALM-6 [9] = experiment: Induction of apoptosis in human NALM6 cells assessed as necrotic cells at 20 uM after 12 hrs by Annexin-V/FITC propidium iodide staining based flow cytometric analysis (reference value: 0.04%); assay type: functional
NALM-6 [10] = experiment: Induction of apoptosis in human NALM6 cells assessed as viable cells at 20 uM after 24 hrs by Annexin-V/FITC propidium iodide staining based flow cytometric analysis (reference value: 90.10%); assay type: functional; conditions: NALM-6, 24 h, read-out: Activity
NALM-6 [11] = experiment: Induction of apoptosis in human NALM6 cells assessed as early apoptotic cells at 20 uM after 24 hrs by Annexin-V/FITC propidium iodide staining based flow cytometric analysis (reference value: 8.22%); assay type: functional
NALM-6 [12] = experiment: Induction of apoptosis in human NALM6 cells assessed as late apoptotic cells at 20 uM after 24 hrs by Annexin-V/FITC propidium iodide staining based flow cytometric analysis (reference value: 1.68%); assay type: functional
NALM-6 [13] = experiment: Induction of apoptosis in human NALM6 cells assessed as necrotic cells at 20 uM after 24 hrs by Annexin-V/FITC propidium iodide staining based flow cytometric analysis (reference value: 0%); assay type: functional
HL-60 [14] = experiment: Antiproliferative activity against human HL60 cells at 20 uM by trypan blue dye exclusion assay; assay type: functional, cell-based; conditions: TDE = time-dependent effect
Summary of the method: (§2)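 Nalm6 at 1x10^4 or HL60 at 1.5x10^4 cells per well exposed to 20 µM; DMSO (0.4% v/v) as control. Viable cells counted by trypan blue exclusion on a hemocytometer at 0, 24, 48, 72 and 96 h; growth inhibition relative to control.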

NALM-6 [15] = experiment: Antiproliferative activity against human NALM6 cells at 20 uM by trypan blue dye exclusion assay; assay type: functional, cell-based; conditions: TDE = time-dependent effect; summary of the method: as §2
HL-60 [16] = experiment: Cytotoxicity against human HL60 cells assessed as cell growth inhibition at 20 uM after 96 hrs by trypan blue dye exclusion assay relative to control; assay type: functional; conditions: HL-60, 96 h, read-out: GI; summary of the method: as §2
NALM-6 [17] = experiment: Cytotoxicity against human NALM6 cells assessed as cell growth inhibition at 20 uM after 96 hrs by trypan blue dye exclusion assay relative to control; assay type: functional; conditions: NALM-6, 96 h, read-out: GI; summary of the method: as §2
NALM-6 [18] = experiment: Effect on actin expression level in human NALM6 cells at 20 uM after 24 hrs by qRT-PCR analysis; assay type: ADME, cell-based; conditions: nalm-6, 24 h
NALM-6 [19] = experiment: Effect on SRPK1 expression level in human NALM6 cells at 20 uM after 24 hrs by Western blot analysis; assay type: functional, cell-based
Summary of the method: (§3)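 Nalm6 treated 24 h at 20 µM (DMSO vehicle control), lysed at 2x10^7 cells/mL in PBS with 1% NP40, 1 mM EDTA, 150 mM NaCl, 10 mM Tris pH 7.4 plus protease/phosphatase inhibitors; on ice 10 min, sonicated, spun 15000 xg; SDS-PAGE, PVDF, milk block overnight, primary and secondary antibody 2 h each; representative of three.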

NALM-6 [20] = experiment: Effect on SRPK2 expression level in human NALM6 cells at 20 uM after 24 hrs by Western blot analysis; assay type: functional, cell-based; summary of the method: as §3
NALM-6 [21] = experiment: Effect on actin expression level in human NALM6 cells at 20 uM after 24 hrs by Western blot analysis; assay type: ADME, cell-based; conditions: nalm-6, 24 h; summary of the method: as §3
[22] = Homo sapiens, HL-60, 48 h, read-out: IC50
[23] = Homo sapiens, Jurkat, 48 h, read-out: IC50
[24] = Homo sapiens, NALM-6, 48 h, read-out: IC50

SMILES: CCN(CC)c1ccc(C(F)(F)F)cc1NC(=O)c1ccccc1
- IC50 (HL-60 [1]; hl-60): Not Active
- IC50 (Jurkat; jurkat): Not Active
- IC50 (NALM-6 [2]; nalm-6): Not Active

SMILES: O=C(Nc1cc(C(F)(F)F)ccc1NC1CCCCC1)c1ccncc1
- IC50 (HL-60 [1]; [22]): 59.2 µM
- IC50 (Jurkat; [23]): 80.9 µM
- IC50 (NALM-6 [2]; [24]): 59 µM

SMILES: O=C(Nc1cc(C(F)(F)F)ccc1N1CCCC1)c1cccnc1Cl
- IC50 (HL-60 [1]; hl-60): Not Active
- IC50 (Jurkat; jurkat): Not Active
- IC50 (NALM-6 [2]; nalm-6): Not Active

SMILES: O=C(Nc1cc(C(F)(F)F)ccc1N1CCOCC1)c1cccnc1
- IC50 (HL-60 [1]; hl-60): Not Active
- IC50 (Jurkat; jurkat): Not Active
- IC50 (NALM-6 [2]; nalm-6): Not Active

SMILES: CCN(CC)c1ccc(C(F)(F)F)cc1NC(=O)c1ccncc1
- IC50 (HL-60 [1]; [22]): 89.7 µM
- IC50 (Jurkat; jurkat): Not Active
- IC50 (NALM-6 [2]; [24]): 63.6 µM

SMILES: O=C(Nc1cc(C(F)(F)F)ccc1Nc1ccc(Br)cc1)c1cccnc1Cl
- CI (NALM-6 [3]): 0.57
- CI (NALM-6 [4]): 1.02
- Activity (NALM-6 [5]): Active
- IC50 (HL-60 [1]; [22]): 14.2 µM
- IC50 (Jurkat; [23]): 20.6 µM
- IC50 (NALM-6 [2]; [24]): 35.7 µM
- Activity (PBMC): Toxic
- viability at 20 µM (NALM-6 [6]): 87.9%
- Activity (NALM-6 [7]): 11.7%
- Activity (NALM-6 [8]): 0.52%
- Activity (NALM-6 [9]): 0%
- viability at 20 µM (NALM-6 [10]): 86.8%
- Activity (NALM-6 [11]): 11.91%
- Activity (NALM-6 [12]): 1.16%
- Activity (NALM-6 [13]): 0.07%
- Activity (HL-60 [14]): Tde
- Activity (NALM-6 [15]): Tde
- inhibition of growth at 20 µM (HL-60 [16]): 33%
- inhibition of growth at 20 µM (NALM-6 [17]): 37%
- Activity (NALM-6 [18]): Non-Toxic
- Activity (NALM-6 [19]): inactive
- Activity (NALM-6 [20]): inactive
- Activity (NALM-6 [21]): Non-Toxic

SMILES: CCN(CC)c1ccc(C(F)(F)F)cc1NC(=O)c1cccnc1
- IC50 (HL-60 [1]; [22]): 71 µM
- IC50 (Jurkat; jurkat): Not Active
- IC50 (NALM-6 [2]; [24]): 63.2 µM

SMILES: O=C(Nc1cc(C(F)(F)F)ccc1NC1CCCCC1)c1ccccc1
- IC50 (HL-60 [1]; [22]): 34.9 µM
- IC50 (Jurkat; jurkat): Not Active
- IC50 (NALM-6 [2]; nalm-6): Not Active

SMILES: O=C(Nc1cc(C(F)(F)F)ccc1N1CCCC1)c1ccccc1
- IC50 (HL-60 [1]; hl-60): Not Active
- IC50 (Jurkat; jurkat): Not Active
- IC50 (NALM-6 [2]; nalm-6): Not Active

SMILES: O=C(Nc1cc(C(F)(F)F)ccc1N1CCOCC1)c1cccnc1Cl
- IC50 (HL-60 [1]; hl-60): Not Active
- IC50 (Jurkat; jurkat): Not Active
- IC50 (NALM-6 [2]; nalm-6): Not Active

SMILES: O=C(Nc1cc(C(F)(F)F)ccc1N1CCCC1)c1cccnc1
- IC50 (HL-60 [1]; hl-60): Not Active
- IC50 (Jurkat; jurkat): Not Active
- IC50 (NALM-6 [2]; nalm-6): Not Active
